This note sets out measurements from PubChem BioAssay.

Unmarked numbers belong to inactive results.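 How the source made its calls: active means growth inhibition above 25% in both replicates, a cutoff set 3 SD above the mean; inconclusive means above 25% in only one replicate; inactive means the rest.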

This assay in a line: S. cerevisiae growth inhibition in permissive medium (OD615), pilot counter-assay for S. cerevisiae lifespan shortening project, permissive growth control (AID 705). The settings on record: OD615, 24 h, at 10 µM, stronger effect = higher value. In outline:
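System: S. cerevisiae with engineered DeaD lifespan system / Measured by: absorbance (optical density) at 615 nm / Read-out: reduction in yeast growth (OD615) / Times: 4 h cell pre-growth, 24 h exposure at 30 °C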
Take `N#Cc1c2n(c3c(=O)n(Cc4ccc(Cl)cc4)cnc13)CCCC2`: the growth inhibition was -12.5%.
Turning to `COc1cccc(-n2c(Cc3cc(=O)[nH]c(=O)[nH]3)nnc2SCC(=O)N2CCCCCC2)c1`, the growth inhibition was -10.1%.
In the case of `CCOC(=O)CN1CC23C=CC(O2)C(C(=O)NC2CCCCCC2)C3C1=O` (centres undefined), the growth inhibition is -6.04%.
With `Cc1ccc(C(=O)COC(=O)c2cnccn2)cc1`, the growth inhibition was -15.1%.
Regarding `Cc1cc(C)n(-c2nc(C)nc(NCc3ccccc3)n2)n1`, the growth inhibition was -17.5%.
Regarding `CC(CCc1ccccc1)NC(=O)C1CCN(C(=O)c2sccc2-n2cccc2)CC1` (centres undefined), the growth inhibition is -4.79%.
With `Cc1onc(-c2ccccc2Cl)c1C(=O)N1CCCCC1C(=O)O` (centres undefined) the figure was 0.56%.
For `O=C(c1ccc(=O)[nH]c1)N(Cc1ccco1)C1(C(=O)NC2CCCCC2)CCCCC1`, the growth inhibition is -20%.
On to `CCCS(=O)(=O)c1nc(S(=O)(=O)c2ccc(C)cc2)c(N2CCCC2)s1`, for which the growth inhibition is -0.655%.
For `CCOC(=O)N1CCC(N2C(=O)c3ccccc3C2=O)CC1`, the growth inhibition was -1.78%.
On to `O=c1oc(-c2cc3ccccc3o2)nc2sc3c(c12)CCCC3`, for which the growth inhibition is -10.5%.
With `O=C(NC1CCN(Cc2ccccc2)CC1)C1CCN(c2nnc(-n3cccc3)s2)CC1` the figure was 3.62%; with `Cn1nc(-c2ccc(Cl)cc2)c2cc(C(=O)NCCCN3CCOCC3)sc21`, -3.37%.
In the case of `CC(C)N(Cc1nc(-c2ccccc2)no1)C(=O)Cc1ccccc1`, the growth inhibition is -14.4%.
Then `COc1ccc(CC2CCOC2=O)cc1` (centres undefined), with -10.7%; and `CCOc1cccc(=O)c2c(C)n(Cc3ccco3)c(C)c12`, with -12.4%; and `COc1ccccc1NC(=O)c1ccc(S(=O)(=O)N(C)C)cc1`, with 0.34%.
Take `Cc1noc(NS(=O)(=O)c2ccc(NC(=O)CSc3nc4c(cc3C#N)CCCC4)cc2)c1C`: the growth inhibition is 2.36%.
For `CCOc1ccc(N2C(=O)c3ccccc3C2O)cc1` (centres undefined), the growth inhibition is 6.33%.
Take `COc1ccc(N2CCN(c3cc(=O)n(Cc4ccc(F)cc4)c(=O)[nH]3)CC2)cc1`: the growth inhibition was -4.88%.
`COc1ccc2nc(NC(=O)c3ccc4ncsc4c3)sc2c1`: the growth inhibition was 0.465%.
In the case of `CC(C)Oc1ccc(N2CC(C(=O)Nc3ccc4c(c3)OCO4)CC2=O)cc1` (centres undefined), the growth inhibition was -13.3%.
Turning to `N#Cc1nc(-c2ccccc2F)oc1NCc1ccccc1`, the growth inhibition is -4.66%.
For `O=C(CN1CCN(CC(=O)Nc2ccccn2)CC1)Nc1ccccn1`, the growth inhibition is -2.54%.
With `O=C(c1ccccc1)N1CCN(c2ccc(NCc3ccc4c(c3)OCO4)cc2)CC1`, the growth inhibition was -15.1%.
For `Brc1ccccc1Cn1c(-c2cncs2)nc2ccccc21`, the growth inhibition was -8.58%.
With `Cc1csc2nc(CNS(=O)(=O)c3ccc(-c4ccccc4)cc3)cn12` the figure was -8.76%.
As for `Cc1c(Br)cc(C(=O)N2CCCC2)c(C)c1C`, the growth inhibition is -12.7%.
With `CSc1ccc(S(=O)(=O)N2CCN(Cc3ccc4c(c3)OCO4)CC2)cc1` the figure was -2.74%; with `O=C(NCC(c1cccnc1)N1CCN(c2ccccc2F)CC1)c1ccccc1` (centres undefined), -9.54%.
Then `CCCS(=O)(=O)NCCc1cc2ccc(OC)cc2[nH]c1=O`, with -13.2%; and `COc1ccc(NC(=O)NCCCN2CCCC2=O)cc1`, with -2.73%.
For the molecule `CCCOCCOC(=O)C1=C(C)NC(=O)NC1c1cc(Cl)c(O)c(OC)c1` (centres undefined), the growth inhibition is -3.46%.
Then `CCN(CC)CCCNC(=O)c1cc2c(-c3ccc(Cl)cc3)nn(C)c2s1`, with 0.63%.
Take `O=C(Nc1ccc(OC(F)(F)F)cc1)c1cnc2n(c1=O)CCS2`: the growth inhibition is -14.9%.
Take `Cc1cc(C)c2c(=O)[nH]c(SCC(=O)N3CCCCC3)nc2n1`: the growth inhibition is -12.1%.
With `CCCCN(CC)CCNC(=O)c1cc2c(=O)n(C)c3ccccc3c2n1C`, the growth inhibition is 2.65%.
With `Cc1noc(C(=O)N2CCN(c3ccc(F)cc3)CC2)c1Cl`, the growth inhibition was -12.6%.
For `CCOC(=O)c1ccc(N2C(=O)c3n[nH]c(C)c3C2c2ccccn2)cc1` (centres undefined), the growth inhibition was 0.375%.
